Source: ChEMBL document CHEMBL1155735, “Isolation and bioactivities of constitutents of the roots of Garcinia atroviridis” (J Nat Prod, 2001)
In brackets after ≈: the same amount, converted by molar mass. Activity calls are given as the source filed them. The rule behind the calls is not given here.

Legend:
Staphylococcus aureus = assay: Antibacterial activity against Staphylococcus aureus at 10 ug/disk by disk diffusion method; format: functional; details: read-out: DIZ
Summary of the method: (§1)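 Disk diffusion, with test compound applied at 10 µg per disk. Streptomycin sulfate served as the reference antibacterial. Procedure followed an earlier report.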

Escherichia coli = assay: Antibacterial activity against Escherichia coli at 10 ug/disk by disk diffusion method; format: functional; summary of the method: as §1
Bacillus cereus = assay: Antibacterial activity against Bacillus cereus at 10 ug/disk by disk diffusion method; format: functional; details: read-out: DIZ; summary of the method: as §1
HeLa = assay: Cytotoxicity against human HeLa cells after 72 hrs by MTT assay; format: functional, cell-based
Summary of the method: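 Human cervical carcinoma HeLa cells were exposed for 72 h and viability read by MTT. IC50 values were reported in µg/mL, with doxorubicin and colchicine run as reference standards. Method followed an earlier report.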

Candida albicans = assay: […] activity against Candida albicans at 10 ug/disk by disk diffusion method; format: functional, organism-based
Aspergillus ochraceus = assay: Antifungal activity against Aspergillus ochraceus at 10 ug/disk by disk diffusion method; format: functional, organism-based

COC(=O)c1c(O)cc(O)cc1OC1=C(OC)C(=O)C(CC=C(C)C)=C(CC=C(C)C)C1=O [ATROVIRINONE]
zone of inhibition at 10 µg/disc (Staphylococcus aureus): 6.5 mm | diameter of the inhibition zone (DIZ) (Escherichia coli): inactive | zone of inhibition at 10 µg/disc (Bacillus cereus): 6.5 mm | IC50 (HeLa): 15 µg/mL (≈ 32.9 µM) | Activity (Candida albicans): inactive | Activity (Aspergillus ochraceus): inactive

COc1c(O)c(CC=C(C)C)c(CC=C(C)C)c2c1Oc1cc(O)cc(O)c1C(=O)O2 [ATROVIRISIDONE]
zone of inhibition at 10 µg/disc (Staphylococcus aureus): 8 mm | diameter of the inhibition zone (DIZ) (Escherichia coli): inactive | zone of inhibition at 10 µg/disc (Bacillus cereus): 7.5 mm | IC50 (HeLa): > 30 µg/mL | Activity (Candida albicans): inactive | Activity (Aspergillus ochraceus): inactive

COc1cc2c(c(OC)c1OC)-c1ccc(OC)c(=O)cc1[C@@H](NC(C)=O)CC2 [COLCHICINE]
IC50 (HeLa): 21 µg/mL (≈ 52.6 µM)

COc1cccc2c1C(=O)c1c(O)c3c(c(O)c1C2=O)C[C@@](O)(C(=O)CO)C[C@@H]3O[C@H]1C[C@H](N)[C@H](O)[C@H](C)O1 [DOXORUBICIN]
IC50 (HeLa): 11 µg/mL (≈ 20.2 µM)

CN[C@@H]1[C@H](O[C@H]2[C@H](O[C@H]3[C@H](O)[C@@H](O)[C@H](N=C(N)N)[C@@H](O)[C@@H]3N=C(N)N)O[C@@H](C)[C@]2(O)C=O)O[C@@H](CO)[C@H](O)[C@H]1O [STREPTOMYCIN]
zone of inhibition at 10 µg/disc (Staphylococcus aureus): 13.5 mm | zone of inhibition at 10 µg/disc (Escherichia coli; read-out: DIZ): 12.5 mm | zone of inhibition at 10 µg/disc (Bacillus cereus): 21 mm
